Legend:
Mus musculus [1] = assay: Toxicity in CD-1 mouse assessed as skin atrophy of sebaceous gland up to 300 mg/kg, po; type: organism-based; set-up: dose 300 mg/kg, route oral; settings: in vivo
Mus musculus [2] = assay: Toxicity in CD-1 mouse assessed as absolute liver weight at 300 mg/kg, po; type: organism-based; set-up: dose 300 mg/kg, route oral; settings: in vivo
Mus musculus [3] = assay: Toxicity in CD-1 mouse assessed as effect on body weight up to 300 mg/kg, po; type: organism-based; set-up: dose 300 mg/kg, route oral; settings: in vivo
Mus musculus [4] = assay: Toxicity in mouse assessed as abnormalities in skin at 30 mg/kg; type: organism-based; set-up: dose 30 mg/kg; settings: in vivo
Mus musculus [5] = assay: Toxicity in CD-1 mouse assessed as meibomian gland (atrophy, squamous metaplasia) up to 300 mg/kg, po; type: organism-based; set-up: dose 300 mg/kg, route oral; settings: in vivo
[6] = Plasma concentration in AKR/J mouse at 30 mg/kg measured after 4 hrs; type: ADME, organism-based; set-up: dose 30 mg/kg
Procedure, shortened: (§1)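 Male AKR/J mice, 7 weeks old (n = 10/group) and fed a 10% kcal low-fat diet, were given oral doses of 1, 3, 10 or 30 mg/kg. Plasma was collected 4 h after dosing, and drug concentration in that plasma was measured.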

[7] = AUC (0 to 24 hrs) in CD-1 mouse at 300 mg/kg, po; type: ADME, organism-based; set-up: time < 24 hr, dose 300 mg/kg, route oral; settings: plasma
Procedure, shortened: (§2)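 Male CD-1 mice received single daily oral gavage doses of 30, 100 or 300 mg/kg for 2 weeks. Plasma drug levels were determined on Day 13, and exposure was expressed as AUC(0–24 h).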

Mus musculus [8] = assay: Toxicity in CD-1 mouse assessed as effect on food consumption up to 300 mg/kg, po; type: organism-based; set-up: dose 300 mg/kg, route oral; settings: in vivo
[9] = Plasma concentration in AKR/J mouse at 1 mg/kg measured after 4 hrs; type: ADME, organism-based; set-up: dose 1 mg/kg; procedure, shortened: as §1
Acyl-CoA desaturase 1 = target: T1, Acyl-CoA desaturase 1 (Rattus norvegicus, UniProt P07308); assay: Inhibition of rat SCD1 by rat microsomal assay
T1 sequence (P07308 whole entry): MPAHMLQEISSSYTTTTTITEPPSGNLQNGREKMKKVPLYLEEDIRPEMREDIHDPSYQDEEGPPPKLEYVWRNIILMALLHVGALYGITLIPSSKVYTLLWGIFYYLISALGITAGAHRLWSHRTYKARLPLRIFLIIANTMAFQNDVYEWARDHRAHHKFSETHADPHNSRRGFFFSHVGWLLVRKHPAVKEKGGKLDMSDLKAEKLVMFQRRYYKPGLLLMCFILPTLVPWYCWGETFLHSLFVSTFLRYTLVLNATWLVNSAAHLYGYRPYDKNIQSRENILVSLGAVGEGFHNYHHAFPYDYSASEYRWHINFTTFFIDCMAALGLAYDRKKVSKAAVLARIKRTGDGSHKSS
Procedure, shortened: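 Microsomal desaturase activity was measured in 100 mM Tris HCl pH 7.3 with 2 mM NADH and [9,10-3H]stearoyl-CoA for 15 min at room temperature. The reaction was stopped on ice with trichloroacetic acid, then passed through activated charcoal, and tritium in the filtrate was counted. Compounds were tested in 2% DMSO final. Percent inhibition = (total−sample)/(total−blank)×100, with the blank set by 10⁻⁴ M of a standard inhibitor.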

[10] = Plasma concentration in AKR/J mouse at 10 mg/kg measured after 4 hrs; type: ADME, organism-based; set-up: dose 10 mg/kg; procedure, shortened: as §1
Mus musculus [11] = assay: Toxicity in mouse assessed as abnormalities in eyes at 30 mg/kg; type: organism-based; set-up: dose 30 mg/kg; settings: in vivo
Mus musculus [12] = assay: Toxicity in CD-1 mouse assessed as eyelid atrophy of sebaceous gland up to 300 mg/kg, po; type: organism-based; set-up: dose 300 mg/kg, route oral; settings: in vivo
Rattus norvegicus = assay: AUC in rat at 10 mg/kg; type: ADME, organism-based, Plasma; set-up: dose 10 mg/kg; settings: in vivo
Procedure, shortened: (§3)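 Rats were given a single 10 mg/kg dose. Plasma exposure (AUC, Cmax) was determined, and drug concentrations in plasma, brain and liver were measured at 6 h post-dose. The liver/plasma ratio was taken from the 6 h levels.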

Mus musculus [13] = assay: Toxicity in CD-1 mouse assessed as minimal Leydig cell hyperplasia of the testes at 300 mg/kg, po; type: organism-based, Testis; set-up: dose 300 mg/kg, route oral; settings: in vivo
[14] = AUC (0 to 24 hrs) in CD-1 mouse at 30 mg/kg, po; type: ADME, organism-based; set-up: time < 24 hr, dose 30 mg/kg, route oral; settings: plasma; procedure, shortened: as §2
Mus musculus [15] = assay: Toxicity in CD-1 mouse assessed as absolute liver weight at 100 mg/kg, po; type: organism-based; set-up: dose 100 mg/kg, route oral; settings: in vivo
Mus musculus [16] = assay: Toxicity in CD-1 mouse assessed as decrease in relative peri-renal fat weight at 100 to 300 mg/kg, po relative to control; type: organism-based; set-up: dose 100-300 mg/kg, route oral; settings: in vivo
Mus musculus [17] = assay: Toxicity in CD-1 mouse assessed as relative liver weight at 100 mg/kg, po; type: organism-based; set-up: dose 100 mg/kg, route oral; settings: in vivo
Mus musculus [18] = assay: Toxicity in CD-1 mouse assessed as decrease in absolute peri-renal fat weight at 100 to 300 mg/kg, po relative to control; type: organism-based; set-up: dose 100-300 mg/kg, route oral; settings: in vivo
Mus musculus [19] = assay: Toxicity in CD-1 mouse assessed as inhibition of fatty acid metabolism measured as lesions in eyes and skin at 30 to 300 mg/kg, po for 2 weeks; type: organism-based; set-up: dose 30-300 mg/kg, route oral; settings: in vivo, 336 h
Mus musculus [20] = assay: Toxicity in CD-1 mouse assessed as atrophy of the harderian and meibomian glands up to 300 mg/kg, po; type: organism-based; set-up: dose 300 mg/kg, route oral; settings: in vivo
[21] = AUC (0 to 24 hrs) in CD-1 mouse at 100 mg/kg, po; type: ADME, organism-based; set-up: time < 24 hr, dose 100 mg/kg, route oral; settings: plasma; procedure, shortened: as §2
[22] = Plasma concentration in AKR/J mouse at 3 mg/kg measured after 4 hrs; type: ADME, organism-based; set-up: dose 3 mg/kg; procedure, shortened: as §1
Mus musculus [23] = assay: Toxicity in CD-1 mouse assessed as relative liver weight at 300 mg/kg, po; type: organism-based; set-up: dose 300 mg/kg, route oral; settings: in vivo
[24] = Cmax in rat at 10 mg/kg; type: ADME, organism-based; set-up: dose 10 mg/kg; settings: in vivo; procedure, shortened: as §3
Mus musculus [25] = assay: Toxicity in CD-1 mouse assessed as tubular atrophy of the testes up to 300 mg/kg, po; type: organism-based, Testis; set-up: dose 300 mg/kg, route oral; settings: in vivo
[26] = Plasma concentration in rat at 10 mg/kg measured after 6 hrs; type: ADME, organism-based; set-up: dose 10 mg/kg; procedure, shortened: as §3
[27] = Ratio of drug level in liver to plasma of rat at 10 mg/kg measured after 6 hrs; type: ADME, organism-based; set-up: dose 10 mg/kg; procedure, shortened: as §3
Mus musculus [28] = assay: Toxicity in CD-1 mouse assessed as eyes (corneal degeneration, inflammation) up to 300 mg/kg, po; type: organism-based, Cornea; set-up: dose 300 mg/kg, route oral; settings: in vivo
[29] = Drug level in liver in rat at 10 mg/kg measured after 6 hrs; type: ADME, organism-based; set-up: dose 10 mg/kg; settings: read-out: Drug uptake; procedure, shortened: as §3

concentration at 4 h [6]: 1740 ng/mL
AUC(0-t) at 24 h [7]: 1520 µM·h
concentration at 4 h [9]: 0.64 ng/mL
IC50 (Acyl-CoA desaturase 1): 8 nM
concentration at 4 h [10]: 135 ng/mL
AUC (Rattus norvegicus): 2308 ng·h/g
AUC(0-t) at 24 h [14]: 114 µM·h
AUC(0-t) at 24 h [21]: 565 µM·h
concentration at 4 h [22]: 45 ng/mL
Cmax [24]: 495 ng/g
concentration at 6 h [26]: 345 ng/g
Kp at 6 h [27]: 56
concentration at 6 h [29]: 19200 ng/g
SMILES: O=C(O)c1cnc(N2CCC3(CC2)CCN(Cc2cccc(C(F)(F)F)c2)c2ccccc2O3)s1
Activity (Mus musculus [1]): Toxic
Activity (Mus musculus [2]): 29%
Activity (Mus musculus [3]): Non-toxic
Activity (Mus musculus [4]): Non-toxic
Activity (Mus musculus [5]): Toxic
Activity (Mus musculus [8]): Non-toxic
Activity (Mus musculus [11]): Non-toxic
Activity (Mus musculus [12]): Toxic
Activity (Mus musculus [13]): Toxic
Activity (Mus musculus [15]): 19%
Activity (Mus musculus [16]): Toxic
Activity (Mus musculus [17]): 20%
Activity (Mus musculus [18]): Toxic
Activity (Mus musculus [19]): Toxic
Activity (Mus musculus [20]): Toxic
Activity (Mus musculus [23]): 33%
Activity (Mus musculus [25]): Toxic
Activity (Mus musculus [28]): Toxic
